# Results: ChEMBL document CHEMBL4152387, “Discovery of a Potent Grp94 Selective Inhibitor with Anti-Inflammatory Efficacy in a Mouse Model of Ulcerative Colitis” (J Med Chem, 2018)
# Active and inactive are the calls of the source. The calls are words filed in the database; no cut-off is given here.
# Tests used:
# [1] = target: T1, Heat shock protein HSP 90-alpha (Homo sapiens, UniProt P07900); assay: Binding affinity to human His-tagged HSP90alpha N-terminal domain (1 to 236 residues) expressed in Escherichia coli BL21star (DE3) dissociation constant by biolayer interferometry; settings: read-out: K
# In short: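 Biotinylated His-tagged N-terminal protein, labelled in PBS pH 7.4 at one molar ratio with excess biotin removed by overnight dialysis, was loaded at 400 nM final onto streptavidin biosensors pre-wetted 10 min in kinetics buffer (PBS, 0.05% BSA, 0.01% Tween-20). Four compound concentrations in kinetics buffer were then tested for binding, with all data collected at 30 °C.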
# [2] = target: T1, Heat shock protein HSP 90-alpha; assay: Inhibition of HSP90alpha in human PANC1 cells assessed as akt degradation at 1 to 5 uM after 36 hrs by Western blot analysis; format: cell-based
# In short: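 Panc-1 cells treated 36 h; total protein lysate with protease/phosphatase inhibitors; equal protein by BCA on SDS-PAGE, PVDF, Western blot for Hsp70 and Akt, β-actin loading control; AT13387 reference.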
# Mus musculus [3] = assay: Anti-inflammatory activity in C57BL/6 mouse model of DSS-induced ulcerative colitis assessed reduction in disease activity index at 10 to 30 mg/kg, ip qd co-administrated with DSS measured until day 7 post dose; format: functional, organism-based
# In short: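 Male C57BL/6 mice (20−22 g), n = 8 per group, 3% DSS in drinking water for 7 days with ip qd dosing at 10 or 30 mg/kg; vehicle for normal and disease controls. Body weight, stool consistency and rectal bleeding recorded daily; DAI scored from weight loss, stool consistency and stool blood.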
# Mus musculus [4] = assay: Subacute toxicity in C57BL/6 mouse assessed as behavioral abnormalities at 30 to 90 mg/kg, ip qd for 2 weeks; format: organism-based; settings: in vivo, 336 h
# Canis lupus familiaris [5] = species on record: Canis lupus familiaris; assay: Inhibition of FITC-geldanamycin binding to dog GST-tagged GRP94 N41 deletion mutant (69 to 337 residues) expressed in Escherichia coli BL21star (DE3) at 100 uM after 4 hrs by FP assay relative to control
# [6] = target: T1, Heat shock protein HSP 90-alpha; assay: Inhibition of FITC-geldanamycin binding to human His-tagged HSP90alpha N-terminal domain (1 to 236 residues) expressed in Escherichia coli BL21star (DE3) at 100 uM after 4 hrs by FP assay relative to control
# In short: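 Hsp90αN (15 nM final) with GM-FITC (6 nM final) and compound in HEPES/KCl/MgCl2 buffer pH 7.4 with NP40, DTT, BGG; 4 h at 4 °C in dark; FP at ex 485/em 535 nm; inhibition computed against GM-FITC-only and protein-plus-probe controls; n = 3.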
# [7] = Inhibition of FITC-geldanamycin binding to dog GST-tagged GRP94 N41 deletion mutant (69 to 337 residues) expressed in Escherichia coli BL21star (DE3) after 4 hrs by GM-FITC-based FP assay; parameters: species or system Canis lupus familiaris
# [8] = Ratio of Kd for human His-tagged biotinylated HSP90alpha N-terminal domain (1 to 236 residues) to Kd for dog His-tagged biotinylated GRP94 N41 deletion mutant (69 to 337 residues)
# Mus musculus [9] = assay: Anti-inflammatory activity in ip dosed C57BL/6 mouse model of DSS-induced ulcerative colitis assessed reduction in TNFalpha levels in serum co-administrated once daily with DSS measured on day 7 post dose by ELISA; format: functional, organism-based
# In short: (§1)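 DSS colitis in male C57BL/6 mice (3% DSS in water, 7 days, ip qd co-dosing, vehicle controls). Serum and colons taken at sacrifice on day 7; colon homogenate supernatants and serum assayed for mouse TNFα and IL-6 by ELISA kits; n = 5 samples per group.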
# Mus musculus [10] = assay: Subacute toxicity in C57BL/6 mouse assessed as effect on heart at 30 to 90 mg/kg, ip qd for 2 weeks by hematoxylin and eosin staining analysis; format: organism-based; settings: in vivo, 336 h
# Mus musculus [11] = assay: Anti-inflammatory activity in ip dosed C57BL/6 mouse model of DSS-induced ulcerative colitis assessed reduction in TNFalpha levels in colonic tissues co-administrated once daily with DSS measured on day 7 post dose by ELISA; format: functional, organism-based; in short: as §1
# [12] = target: T1, Heat shock protein HSP 90-alpha; assay: Binding affinity to human His-tagged HSP90alpha N-terminal domain (1 to 236 residues) expressed in Escherichia coli BL21star (DE3) by biolayer interferometry
# In short: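 His-tagged Hsp90N biotinylated in PBS pH 7.4 (one molar ratio), dialysed overnight, immobilized at 400 nM on streptavidin sensors; kinetics buffer PBS, 0.05% BSA, 0.01% Tween-20; four compound concentrations; 30 °C biolayer interferometry.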
# Mus musculus [13] = assay: Anti-inflammatory activity in C57BL/6 mouse model of DSS-induced ulcerative colitis assessed reduction in colonic tissue damage at 10 to 30 mg/kg, ip qd co-administrated with DSS measured on day 7 post dose; format: functional, organism-based
# In short: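 Male C57BL/6 mice (20−22 g), n = 8 per group, 3% DSS in drinking water 7 days plus ip qd dosing at 10 or 30 mg/kg; vehicle controls. Sacrificed at day 7, colons collected; colon length measured and H&E-stained colon sections examined.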
# Mus musculus [14] = assay: Anti-inflammatory activity in C57BL/6 mouse model of DSS-induced ulcerative colitis assessed reduction in TLR2 expression in colonic tissues at 10 to 30 mg/kg, ip qd co-administrated with DSS measured on day 7 post dose; format: functional, organism-based
# In short: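 DSS colitis in male C57BL/6 mice (3% DSS, 7 days, ip qd 10 or 30 mg/kg, vehicle controls); colons flash-frozen at day 7, homogenized in lysis buffer with protease/phosphatase inhibitors. Equal protein by BCA run on SDS-PAGE, PVDF, 1% BSA block, primary antibodies 37 °C 1 h then 4 °C overnight, DyLight 800 secondary, infrared scan; β-actin loading control.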
# Canis lupus familiaris [15] = species on record: Canis lupus familiaris; assay: Binding affinity to dog His-tagged biotinylated GRP94 N41 deletion mutant (69 to 337 residues) expressed in Escherichia coli BL21star (DE3) assessed as association constant by biolayer interferometry
# In short: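 His-tagged Grp94N biotinylated at one molar ratio in PBS pH 7.4, dialysed overnight, loaded at 400 nM on streptavidin biosensors after 10 min prewetting in PBS, 0.05% BSA, 0.01% Tween-20. Four compound concentrations in this buffer tested; binding recorded at 30 °C by biolayer interferometry.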
smiles,measurement,setting,value
CC(C)c1ccc(-c2ccc(N[C@H]3CC[C@H](O)CC3)c(C(N)=O)c2)cc1,koff,[1],0.0345 s⁻¹
same,inhibition (INH),[2],Not Active
same,Activity,Mus musculus [3],Active
same,Activity,Mus musculus [4],Non-Toxic
same,inhibition,Canis lupus familiaris [5],100%
same,inhibition (INH),[6],Not Active
same,IC50,[7],0.002 µM
same,Ratio,[8],> 1000
same,Activity,Mus musculus [9],Dose-dependent effect
same,Activity,Mus musculus [10],Non-Toxic
same,Activity,Mus musculus [11],Dose-dependent effect
same,Kd,[12],20.6 µM
same,Activity,Mus musculus [13],inactive
same,Activity,Mus musculus [14],Active
same,K,Canis lupus familiaris [15],6.38 ×10⁵ /M/s
